A word on the inhibition: it is the drop in the measured response relative to a control, in per cent. Low readings indicate a response near the control, high ones a response far below the control. Broadly, the IC50 is the point on the concentration scale where inhibition reaches its midpoint. A low value points to greater potency in that assay.

Assay [1] addresses T1, Leukotriene B4 receptor (Homo sapiens) (UniProt Q9NPC1+Q15722). The assay can be described thus: Antagonistic activity against Leukotriene B4 receptor by using [3H]- LTB4 as a radioligand at a concentration of 10e-5 M. Type of assay: functional. In outline: (§1)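 Neutrophil suspensions (≥90% neutrophils, ≥90% viable) at 2 × 10^7 cells/mL in Hanks' balanced salt solution with 0.1% ovalbumin. Cells were incubated 10 min at 4 °C with compound in DMSO and [3H]LTB4 added as a 2.65 nM solution. Cells were spun 2 min through dibutyl/dinonyl phthalate (7:2) and the pellet counted by scintillation. Nonspecific binding was measured with >2000-fold excess unlabeled ligand. Results are % inhibition of specific binding, mean of ≥3 replicates.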

The target of assay [2] is T1, Leukotriene B4 receptor (Homo sapiens). Kind of assay: Antagonistic activity against Leukotriene B4 receptor by using [3H]- LTB4 as a radioligand at a concentration of 10e-6 M. The class given is functional. The method in brief:
as §1

Assay [3] shares this target. Kind of assay: Antagonistic activity against Leukotriene B4 receptor by using [3H]- LTB4 as a radioligand at a concentration of 10e-7 M. The class given is functional. In outline: as §1
Assay [4] has the same target. Kind of assay: Antagonistic activity against Leukotriene B4 receptor by using [3H]- LTB4 as a radioligand at a concentration of 10e-8 M. Type of assay: functional. The method in brief: as §1
Assay [5] has as its target T2, Leukotriene B4 receptor 1 (Homo sapiens, UniProt Q15722). Kind of assay: Inhibition of binding of B4 (LTB4) to Leukotriene B4 receptor on intact human neutrophils at a concentration of 10e -8M. The method in brief: as §1
Assay [6] concerns the target T2, Leukotriene B4 receptor 1. The assay can be described thus: Inhibition of binding of B4 (LTB4) to its Leukotriene B4 receptor on intact human neutrophils at a concentration of 10e -7M. In outline:
as §1

In assay [7] the target is T2, Leukotriene B4 receptor 1. Kind of assay: Inhibition of specific binding of [3H]LTB4 to Leukotriene B4 receptor in human neutrophils.

T1 sequence (Q15722 whole entry, looked up): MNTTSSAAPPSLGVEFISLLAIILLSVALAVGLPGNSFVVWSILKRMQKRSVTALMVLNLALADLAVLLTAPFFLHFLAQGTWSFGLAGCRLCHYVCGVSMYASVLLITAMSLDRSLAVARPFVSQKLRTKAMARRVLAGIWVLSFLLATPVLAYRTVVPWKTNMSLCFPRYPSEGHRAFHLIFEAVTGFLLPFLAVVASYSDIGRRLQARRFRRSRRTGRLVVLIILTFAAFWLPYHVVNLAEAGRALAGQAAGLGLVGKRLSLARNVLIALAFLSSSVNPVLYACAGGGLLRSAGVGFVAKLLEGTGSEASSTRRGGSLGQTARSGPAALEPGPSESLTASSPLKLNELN
T1 sequence (Q9NPC1 whole entry, looked up): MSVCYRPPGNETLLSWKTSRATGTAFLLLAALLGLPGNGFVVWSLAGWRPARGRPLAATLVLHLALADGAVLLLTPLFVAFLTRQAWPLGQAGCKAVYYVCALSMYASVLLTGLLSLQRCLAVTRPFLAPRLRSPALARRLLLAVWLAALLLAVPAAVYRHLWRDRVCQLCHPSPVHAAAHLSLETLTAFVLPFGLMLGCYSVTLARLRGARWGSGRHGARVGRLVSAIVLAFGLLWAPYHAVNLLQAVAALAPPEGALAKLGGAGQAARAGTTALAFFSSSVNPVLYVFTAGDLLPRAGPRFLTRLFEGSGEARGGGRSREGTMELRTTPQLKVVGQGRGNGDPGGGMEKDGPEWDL
T2 sequence (Q15722 whole entry): as the sequence (Q15722 whole entry, looked up) above

With `O=C(O)CCc1cc(C(=O)c2cccc(C(=O)O)c2)ccc1OCCCCc1cccs1`, the inhibition in assay [1] amounted to 72%.
Regarding `COc1ccc(C(=O)c2cccc(C(=O)O)c2)cc1CCC(=O)O`, the inhibition in assay [2] was found to be 7%; in assay [1] it was 0%.
Take `O=C(O)CCc1cc(C(=O)c2cccc(C(=O)O)c2)ccc1OCCCCCCc1ccc(F)cc1`: the inhibition in assay [3] stood at 22%; in assay [2] it was 77%; in assay [4], 6%; in assay [1] it was 100%.
On to `CCCCCCOc1ccc(C(=O)c2cccc(C(=O)O)c2)cc1CCC(=O)O`, for which the inhibition in assay [2] was 10%; in assay [5], 0%; in assay [6], 0%; in assay [1] it was 56%.
Take `CCCCCCCCCCCCCCOc1ccc(C(=O)c2cccc(C(=O)O)c2)cc1CCC(=O)O`: the inhibition in assay [2] amounted to 29%; in assay [5] it was 0%; in assay [6] it was 0%; in assay [1] it was 73%.
On to `COc1ccc(C#CCCCCOc2ccc(C(=O)c3cccc(C(=O)O)c3)cc2CCC(=O)O)cc1`, for which the inhibition was 45% in assay [3], 90% in assay [2], 9% in assay [4] and 100% in assay [1].
For the molecule `CCCCCCCCCCOc1ccc(C(=O)c2cccc(C(=O)O)c2)cc1CCC(=O)O`, the inhibition in assay [2] came to 60%; in assay [6], 7%; in assay [1], 95%.
With `O=C(O)CCc1cc(C(=O)c2cccc(C(=O)O)c2)ccc1OCCCC/C=C/c1ccccc1`, the inhibition in assay [3] amounted to 34%; in assay [2] it was 92%; in assay [4] it was 3%; in assay [1] it was 100%.
As to `COc1ccc(/C=C\CCCCOc2ccc(C(=O)c3cccc(C(=O)O)c3)cc2CCC(=O)O)cc1`, the inhibition in assay [3] stood at 31%; in assay [2], 76%; in assay [4] it was 0%; in assay [1], 90%.
For the molecule `CC(=O)c1ccc(CCCCCCOc2ccc(C(=O)c3cccc(C(=O)O)c3)cc2CCC(=O)O)cc1`, the inhibition is 46% in assay [3], 90% in assay [2] and 11% in assay [4].
Take `COc1ccccc1CCCCCCOc1ccc(C(=O)c2cccc(C(=O)O)c2)cc1CCC(=O)O`: the inhibition in assay [3] stood at 3%; in assay [2], 91%; in assay [4] it was 5%; in assay [1], 100%.
Turning to `O=C(O)CCc1cc(C(=O)c2cccc(C(=O)O)c2)ccc1OCCCCOc1ccccc1`, the values for the inhibition in assay [2] and in assay [1] were 16% and 67%, respectively.
In assay [7], `COc1ccc(/C=C/CCCCOc2ccc(C(=O)c3cccc(C(=O)O)c3)cc2CCC(=O)O)cc1` showed an IC50 of 0.0132 µM. The inhibition in assay [3] turned out to be 88%; in assay [2], 95%; in assay [4], 40%; in assay [1], 100%.
`O=C(O)CCc1cc(C(=O)c2cccc(C(=O)O)c2)ccc1OCCCCc1ccccc1`: the figures for the inhibition in assay [2] and in assay [1] were 21% and 78%, respectively.
As for `COc1ccccc1/C=C/CCCCOc1ccc(C(=O)c2cccc(C(=O)O)c2)cc1CCC(=O)O`, the inhibition in assay [3] amounted to 88%; in assay [2] it was 100%; in assay [4] it was 25%; in assay [1], 100%.
With `O=C(O)CCc1cc(C(=O)c2cccc(C(=O)O)c2)ccc1OCCCCCCc1ccccc1`, the inhibition stood at 85% in assay [2], 14% in assay [5], 36% in assay [6] and 100% in assay [1].
Taken in the same sequence, the figures for `CCCCCCCCOc1ccc(C(=O)c2cccc(C(=O)O)c2)cc1CCC(=O)O` were 35%, 0%, 0% and 87%.
Consider `O=C(O)CCc1cc(C(=O)c2cccc(C(=O)O)c2)ccc1OCCCCSc1ccccc1`, for which the figures for the inhibition in assay [2] and in assay [1] were 29% and 89%, respectively.
Turning to `O=C(O)CCc1cc(C(=O)c2cccc(C(=O)O)c2)ccc1OCc1ccccc1`, the inhibition in assay [2] turned out to be 3%; in assay [1], 31%.
For the molecule `O=C(O)CCc1cc(C(=O)c2cccc(C(=O)O)c2)ccc1OCCCCCCc1ccc(O)cc1`, the inhibition in assay [3] is 43%; in assay [2], 90%; in assay [4] it was 6%; in assay [1], 100%.
Taken in the same sequence, the figures for `COc1cccc(/C=C/CCCCOc2ccc(C(=O)c3cccc(C(=O)O)c3)cc2CCC(=O)O)c1` were 49%, 91%, 13% and 99%.
With `CCOc1ccc(C(=O)c2cccc(C(=O)O)c2)cc1CCC(=O)O`, the inhibition in assay [2], in assay [5], in assay [6] and in assay [1] was 0% in each case.
Consider `CSc1ccc(/C=C/CCCCOc2ccc(C(=O)c3cccc(C(=O)O)c3)cc2CCC(=O)O)cc1`, for which the inhibition is 18% in assay [3], 79% in assay [2] and 100% in assay [1].
Regarding `COc1ccc(CCCCCCOc2ccc(C(=O)c3cccc(C(=O)O)c3)cc2CCC(=O)O)cc1`, the inhibition in assay [3] was 68%; in assay [2] it was 96%; in assay [4] it was 18%; in assay [1], 100%.
`O=C(O)CCc1cc(C(=O)c2cccc(C(=O)O)c2)ccc1OCCCCCCc1ccc(Cl)cc1`: the inhibition in assay [3] was 42%; in assay [2] it was 93%; in assay [4], 15%; in assay [1], 100%.
On to `O=C(O)CCc1cc(C(=O)c2cccc(C(=O)O)c2)ccc1OCCCCS(=O)(=O)c1ccccc1`, for which the inhibition in assay [2] was 4%; in assay [1] it was 18%.
For `O=C(O)CCc1cc(C(=O)c2cccc(C(=O)O)c2)ccc1OCCCCCCCCCCc1ccccc1`, the inhibition in assay [3] is 28%; in assay [4], 0%.
With `COc1cccc(CCCCCCOc2ccc(C(=O)c3cccc(C(=O)O)c3)cc2CCC(=O)O)c1`, the inhibition in assay [3] worked out at 46%; in assay [2] it was 89%; in assay [1], 95%.
Consider `CS(=O)(=O)c1ccc(/C=C/CCCCOc2ccc(C(=O)c3cccc(C(=O)O)c3)cc2CCC(=O)O)cc1`, for which the inhibition came to 60% in assay [3], 89% in assay [2], 31% in assay [4] and 98% in assay [1].
As to `O=C(O)CCc1cc(C(=O)c2cccc(C(=O)O)c2)ccc1OCCCc1ccccc1`, the inhibition in assay [2] amounted to 19%; in assay [1] it was 60%.
On to `C[S+]([O-])c1ccc(/C=C/CCCCOc2ccc(C(=O)c3cccc(C(=O)O)c3)cc2CCC(=O)O)cc1` (stereo not drawn), for which the inhibition in assay [3] is 86%; in assay [2], 95%; in assay [4], 36%; in assay [1], 99%.
The matching figures for `COc1ccc(/C=C/CCCCOc2ccc(C(=O)c3cccc(C(=O)O)c3)cc2CCC(=O)O)c(OC)c1`: 66%, 96%, 20% and 100%.
Consider `O=C(O)CCc1cc(C(=O)c2cccc(C(=O)O)c2)ccc1OCCCC[S+]([O-])c1ccccc1` (stereo not drawn), for which the inhibition in assay [2] amounted to 0%; in assay [1], 22%.
For `Cc1ccc(/C=C/CCCCOc2ccc(C(=O)c3cccc(C(=O)O)c3)cc2CCC(=O)O)cc1`, the figures for the inhibition in assay [3], in assay [2] and in assay [4] were 73%, 96% and 24%, respectively.
Regarding `O=C(O)CCc1cc(C(=O)c2cccc(C(=O)O)c2)ccc1OCCc1ccccc1`, the inhibition in assay [2] is 3%; in assay [1], 37%.
